Rows were chosen to be rich in hits. Some 3.7% of all compounds tested hit in one or more screens of this group.
KCNK9 inh = human KCNK9 channel inhibition. Q9NPC2. HEK293 KCNK9, FluxOR thallium flux fluorescence; stronger effect = lower value. B-score at 10 µM. actives 1.2% (n = 310,000);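 active = ratio B-score over 3 SD below the library mean, with starting fluorescence within 5 SD of its mean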;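 note: negative B-score means less thallium flux so channel inhibition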
hERG rescue = compounds protecting human hERG from proarrhythmic drug block. Q12809. CHO-hERG, FluxOR thallium flux, dofetilide IC70 present. activation (rescue from dofetilide block), less the hit threshold, % at 10 µM. actives 0.51% (n = 310,000);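 active = activation above the mean of controls blocked by dofetilide plus 5 SD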;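 note: thallium influx through hERG after potassium depolarization seen as dye fluorescence rise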
KCNK3 block = human KCNK3 channel inhibition, primary screen | CHO-KCNK3 thallium flux, FluxOR fluorescence; stronger effect = lower value | O14649 | actives 0.84% (n = 340,000) | B-score at 10 µM;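 active = B-score under library mean minus 4 SD, starting fluorescence ratio at most library mean plus 5 SD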;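 note: more negative B-score means stronger inhibition of thallium flux through KCNK3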
Target sequence (O14649 whole entry, looked up): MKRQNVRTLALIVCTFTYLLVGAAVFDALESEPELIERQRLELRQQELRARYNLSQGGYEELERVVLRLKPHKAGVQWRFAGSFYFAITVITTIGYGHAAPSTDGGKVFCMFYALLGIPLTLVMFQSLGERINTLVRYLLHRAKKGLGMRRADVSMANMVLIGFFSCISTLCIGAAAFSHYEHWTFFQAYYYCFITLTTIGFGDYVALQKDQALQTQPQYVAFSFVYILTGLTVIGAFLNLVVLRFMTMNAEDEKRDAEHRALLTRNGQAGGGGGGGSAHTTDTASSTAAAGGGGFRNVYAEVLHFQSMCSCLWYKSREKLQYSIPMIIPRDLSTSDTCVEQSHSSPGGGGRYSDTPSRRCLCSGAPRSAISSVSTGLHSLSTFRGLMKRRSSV
KCNQ1 act = human KCNQ1 channel potentiation or activation; CHO-K1 KCNQ1, thallium flux FluxOR fluorescence; stronger effect = higher value; B-score at 10 µM; actives 0.35% (n = 310,000); AID 2648;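 active = fluorescence ratio B-score, a plate-corrected score, at least three library SD, with initial intensity B-score within 5 SD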
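System: CHO-K1 cells stably expressing KCNQ1 / Medium: assay buffer for compound exposure, DMSO matched across wells / Reagent: thallium- and potassium-containing depolarizing buffer / Compound: one concentration, matched DMSO / Incubation: 20 min compound pretreatment at room temperature / Measured by: kinetic FluxOR fluorescence, 10 s baseline plus 110 s post-stimulus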
Kir21 block = blocks the mouse Kir2.1 inward-rectifier potassium channel. B-score at 10 µM. P35561. AID 1672. HEK293-Kir2.1, FluxOR thallium flux fluorescence; stronger effect = lower value. actives 0.85% (n = 310,000);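 active = fluorescence ratio B-score at or below minus 3 SD of library scores, with starting-brightness B-score within 2 SD, cut at about -4.2 in these data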;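 note: channel flux triggered by added potassium and thallium sulfate stimulus; B-score of peak minus minimum fluorescence over baseline after thallium stimulus; more negative B-score means stronger Kir2.1 block with less thallium influx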
KCNQ1 inh = blocks the human KCNQ1 potassium channel | P51787 | CHO-K1 KCNQ1, FluxOR thallium flux fluorescence; stronger effect = higher value | B-score at 10 µM | actives 1.3% (n = 310,000);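 active = compounds whose thallium flux B-score, printed positive for inhibition, exceeds three library SD while starting fluorescence stays within three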;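 note: channel opened by potassium depolarization with thallium stimulus after 20 min compound exposure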
The depositor's hits bear a star; ! = not active in a repeat.

CC1=C(C(=O)OC(C)C)C(c2ccc(Cl)cc2)n2c(s/c(=C\c3ccc(OCC(=O)O)cc3)c2=O)=N1 (centres undefined) was read as KCNK9 inh inactive, hERG rescue -1.2, KCNK3 block inactive, KCNQ1 act inactive, Kir21 block -2.01 and KCNQ1 inh 7*.
`Cc1cc(C)c2sc(NC(=O)C3=COCCO3)nc2c1` gave KCNK9 inh inactive, hERG rescue -8.8, KCNK3 block inactive, KCNQ1 act inactive, Kir21 block 0.02 and KCNQ1 inh inactive.
For CC(=O)OCC1O[C@@H](O[C@@H]2C[C@H]3C(C)(C)[C@H](OC(C)=O)CC[C@]3(C)[C@H]3CC[C@]45C[C@]4(CC[C@H]5[C@@H](C)C[C@@H](O)[C@H](O)C(C)(C)O)[C@@]32C)[C@H](O)[C@@H](O)[C@@H]1O (some centres undefined) the results were KCNK9 inh inactive, hERG rescue 6.5*, KCNQ1 act inactive, Kir21 block 0.35 and KCNQ1 inh inactive.
`COC(=O)c1ccc(NC(=O)c2cccc(OC)c2)cc1` gave KCNK9 inh inactive, hERG rescue -7.3, KCNK3 block inactive, KCNQ1 act inactive, Kir21 block 0.22 and KCNQ1 inh inactive.
O=C(NCc1ccccc1C(F)(F)F)C1CC(c2cc(C(F)(F)F)cc(C(F)(F)F)c2)=NO1 (centres undefined) was read as KCNK9 inh inactive, hERG rescue -5.6, KCNK3 block inactive, KCNQ1 act inactive, Kir21 block 0.11 and KCNQ1 inh 6*.
`Cc1ccccc1OCCCc1c(C)n[nH]c1C` gave KCNK9 inh inactive, hERG rescue -6.7, KCNK3 block inactive, KCNQ1 act inactive, Kir21 block -2.2 and KCNQ1 inh inactive.
Screening O=C(Cc1cc(=O)[nH][nH]1)N/N=C/c1c(Cl)cccc1Cl returned KCNK9 inh inactive, hERG rescue -2.5, KCNK3 block inactive, KCNQ1 act inactive, Kir21 block -4.29*! and KCNQ1 inh inactive.
`COc1ccc(C(=O)NNC(=O)C(=O)Nc2cccc3ccccc23)cc1` gave KCNK9 inh inactive, hERG rescue 30.8*, KCNK3 block inactive, KCNQ1 act 34*, Kir21 block -0.14 and KCNQ1 inh inactive.
For COC(=O)c1cc(S(=O)(=O)NCC2CCN(CCc3cccs3)CC2)c[nH]1 the results were KCNK9 inh inactive, hERG rescue -4.7, KCNK3 block inactive, KCNQ1 act inactive, Kir21 block 1.48 and KCNQ1 inh inactive.
For C/C(CC(=O)NCCc1ccccc1)=N\NC(=O)COc1ccc(Br)cc1 the results were KCNK9 inh inactive, hERG rescue -5.3, KCNK3 block inactive, KCNQ1 act inactive, Kir21 block -0.02 and KCNQ1 inh inactive.
`COc1cc(/C=C2\C(=N)N3N=C(S(C)(=O)=O)SC3=NC2=O)ccc1OCCOc1ccccc1C` gave KCNK9 inh inactive, hERG rescue -8.1, KCNK3 block inactive, KCNQ1 act inactive, Kir21 block 1.36 and KCNQ1 inh 6*.
`COc1ccc(CCNC(=O)c2cnn3c(C(F)F)cc(C)nc23)cc1OC` gave KCNK9 inh inactive, hERG rescue -12.1, KCNK3 block inactive, KCNQ1 act inactive, Kir21 block 0.74 and KCNQ1 inh inactive.
CN(c1ccccc1)S(=O)(=O)c1cccc(NC(=O)c2ccc(Cl)c([N+](=O)[O-])c2)c1 was read as KCNK3 block -11.3*.
`CCOc1ccc(C(=O)Nc2ccccc2C(=O)O)cc1` gave KCNK9 inh inactive, hERG rescue 7.5*, KCNK3 block inactive, KCNQ1 act inactive, Kir21 block -1.05 and KCNQ1 inh inactive.
Screening CCC(=O)Nc1cccc(-c2csc(-c3ccccc3)n2)c1 returned KCNK9 inh -7.44*, hERG rescue -10.4, KCNK3 block inactive, KCNQ1 act inactive, Kir21 block 0.1 and KCNQ1 inh inactive.
Screening Cn1c(-c2sccc2OCc2ccc(Cl)cc2Cl)n[nH]c1=S returned KCNK9 inh inactive, hERG rescue -10.6, KCNK3 block inactive, KCNQ1 act inactive, Kir21 block -5.51* and KCNQ1 inh inactive.
Screening Cn1c(CCCNC(=O)c2ccco2)nc2ccccc21 returned KCNK3 block inactive.
For CCCn1c(NCc2cccc(OC)c2OC)nc2ccccc21 the results were KCNK9 inh inactive, hERG rescue -5.3, KCNK3 block inactive, KCNQ1 act inactive, Kir21 block -0.57 and KCNQ1 inh inactive.
For C[C@@H]1C2CC(C/C2=N\NC(=O)c2ccncc2)C1(C)C (some centres undefined) the results were KCNK9 inh inactive, hERG rescue -5.5, KCNK3 block inactive, KCNQ1 act inactive, Kir21 block 0.02 and KCNQ1 inh inactive.
Screening Cc1nn(C(C)C(=O)Nc2sc3c(c2C#N)CCCC3)c(C)c1[N+](=O)[O-] (centres undefined) returned KCNK9 inh inactive, hERG rescue -0.4, KCNK3 block inactive, KCNQ1 act inactive, Kir21 block 0.42 and KCNQ1 inh inactive.
For CCN1CCN(c2nc(-c3ccccc3)c3ccccc3n2)CC1 the results were KCNK9 inh inactive, hERG rescue -18.0, KCNK3 block inactive, KCNQ1 act inactive, Kir21 block -0.95 and KCNQ1 inh inactive.
CCCCn1c(=N)n(CCOc2ccc(C)cc2)c2ccccc21 was read as KCNK9 inh inactive, hERG rescue -11.4, KCNK3 block inactive, KCNQ1 act inactive, Kir21 block -4.6* and KCNQ1 inh inactive.
O=C(Cn1cc(C(F)(F)F)ccc1=O)NC1CCCC1 was read as KCNK3 block inactive.
`Cc1ccc(-c2cc(C(=O)Nc3cc(C)ccc3O)no2)cc1` gave KCNK9 inh -7.8*, hERG rescue -7.8, KCNK3 block inactive, KCNQ1 act inactive, Kir21 block 1.88 and KCNQ1 inh inactive.
OCCCc1nc2n(n1)C(c1ccccc1)C=C(c1ccc(F)cc1)N2 (centres undefined) was read as KCNK9 inh inactive, hERG rescue -16.0, KCNK3 block inactive, KCNQ1 act inactive, Kir21 block -0.92 and KCNQ1 inh inactive.
Screening CC(C)Oc1ccc(CC2CCC(=O)N(C)C2=O)cc1 (centres undefined) returned KCNK9 inh inactive, hERG rescue -2.6, KCNK3 block inactive, KCNQ1 act inactive, Kir21 block -0.6 and KCNQ1 inh inactive.
Screening CCc1ccc(S(=O)(=O)NC(=S)NC2CCCCC2)cc1 returned KCNK9 inh inactive, hERG rescue 20.8*, KCNK3 block inactive, KCNQ1 act 23*, Kir21 block 0.29 and KCNQ1 inh inactive.

Source: PubChem BioAssay (Johns Hopkins Ion Channel Center)
